Laboratory results from ChEMBL document CHEMBL1212911, “Identification of potent and selective amidobipyridyl inhibitors of protein kinase D” (J Med Chem, 2010).
Calls of active or inactive are those of the source. The rule behind the calls is not given here.

Experiments:
[1] = molecular target: Serine/threonine-protein kinase MARK2 (Homo sapiens) (UniProt Q7KZI7); assay: Inhibition of human MARK2; conditions: concentration not given here
How it was run: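 Selectivity screen run externally (Invitrogen SelectScreen). Percent inhibition measured at 1 μM compound, mean of 2 measurements.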

[2] = species on record: Rattus norvegicus; assay: Inhibition of PMA-induced PKD autophosphorylation in Dahl salt-sensitive rat PBMC
How it was run: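 Male Dahl salt-sensitive rats, 6–7 weeks old, were switched from a 0.49% to an 8.0% NaCl diet for 2 weeks. Dosing was daily sc (1.0 mL/kg) with vehicle (10% 1 N HCl/90% of 10% captisol, pH 4.6 buffer) or 0.5, 1.5 or 5 mg/kg compound. On day 14, PBMCs were isolated and stimulated with PMA. The read-out was PKD Ser916 autophosphorylation.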

Chain of Serine/threonine-protein kinase MARK2 (Homo sapiens) (Q7KZI7 whole entry): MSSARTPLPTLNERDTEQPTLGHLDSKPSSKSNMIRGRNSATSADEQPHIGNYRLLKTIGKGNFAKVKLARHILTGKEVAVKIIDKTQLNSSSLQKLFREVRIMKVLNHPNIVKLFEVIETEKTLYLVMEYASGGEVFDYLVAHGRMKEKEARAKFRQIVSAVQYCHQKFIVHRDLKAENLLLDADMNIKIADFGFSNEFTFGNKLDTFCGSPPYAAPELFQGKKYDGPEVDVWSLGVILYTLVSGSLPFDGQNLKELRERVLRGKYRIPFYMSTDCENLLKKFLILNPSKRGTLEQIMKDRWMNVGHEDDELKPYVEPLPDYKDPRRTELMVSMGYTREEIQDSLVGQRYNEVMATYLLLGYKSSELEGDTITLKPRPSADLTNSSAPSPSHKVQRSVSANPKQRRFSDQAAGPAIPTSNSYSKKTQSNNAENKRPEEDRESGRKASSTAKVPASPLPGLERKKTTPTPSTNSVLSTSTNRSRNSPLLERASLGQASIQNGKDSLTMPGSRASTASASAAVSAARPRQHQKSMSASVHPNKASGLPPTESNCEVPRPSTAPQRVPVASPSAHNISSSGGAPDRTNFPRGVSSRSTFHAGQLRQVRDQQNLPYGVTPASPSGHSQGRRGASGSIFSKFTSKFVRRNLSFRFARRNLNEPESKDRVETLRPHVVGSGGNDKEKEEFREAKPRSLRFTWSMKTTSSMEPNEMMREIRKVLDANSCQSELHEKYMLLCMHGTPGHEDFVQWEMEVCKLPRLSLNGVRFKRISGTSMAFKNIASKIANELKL

SMILES: NC(=O)c1cc(-c2ccnc(NC3CCCCC3)c2)nc(N2CCNCC2)c1
- inhibition [1]: 27%
- inhibition [2]: inactive
